Reference: ChEMBL document CHEMBL1125292, “Synthesis of novel 2-phenyl-2H-pyrazolo[4,3-c]isoquinolin-3-ols: topological comparisons with analogues of 2-phenyl-2,5-dihydropyrazolo[4,3-c]quinolin-3(3H)-ones at benzodiazepine receptors” (J Med Chem, 1992)

Biological target: GABA-A receptor; anion channel
Assay: Concentration to inhibit [3H]flunitrazepam binding to rat cerebral cortical membrane
Method in brief: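 Rat cerebral cortex homogenized in 50 mM Tris-HCl pH 7.4, centrifuged 20000g 20 min at 4 °C, washed three times, resuspended in 50 volumes. Triplicate incubations with [3H]flunitrazepam (~1 nM final) at 4 °C for 120 min, ended by GF/B filtration and ice-cold buffer washes. Nonspecific binding defined with 10 μM unlabeled flunitrazepam.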

IC50 [µM] | SMILES
> 2 | Clc1c2ncc3ccccc3c2nn1-c1ccccc1
> 2 | O=c1c2ncc3ccccc3c2[nH]n1-c1ccc(F)cc1
> 2 | Sc1c2ncc3ccccc3c2nn1-c1ccccc1
> 2 | Oc1c2ncc3ccccc3c2nn1-c1ccc(Cl)cc1

More lines, now with the values behind:

SMILES | IC50 [µM]
COc1ccc(-n2nc3c4ccccc4c[n+](Cc4ccccc4)c3c2[O-])cc1 | > 2
[O-]c1c2c(nn1-c1ccc(F)cc1)c1ccccc1c[n+]2Cc1ccccc1 | > 2
[O-]c1c2c(nn1-c1ccccc1)c1ccccc1c[n+]2Cc1ccccc1 | > 2
c1ccc2c(c1)cnc1c3ccccc3[nH]c21 | > 2
COc1ccc(-n2[nH]c3c(ncc4ccccc43)c2=O)cc1 | > 2
O=c1c2ncc3ccccc3c2[nH]n1-c1ccccc1 | > 2
[O-]c1c2c(nn1-c1ccc(Cl)cc1)c1ccccc1c[n+]2Cc1ccccc1 | > 2
COc1ccc(-n2nc3c4ccccc4[nH]cc-3c2=O)cc1 | 0.0009
